This note sets out measurements from ChEMBL document CHEMBL4251624, “Synthesis of podophyllotoxin linked β-carboline congeners as potential anticancer agents and DNA topoisomerase II inhibitors” (Eur J Med Chem, 2018).

Structures are written as SMILES. Activity calls are given as the source filed them. The calls are words filed in the database; no cut-off is given here.

In general, IC50 refers to the midpoint of a concentration-inhibition curve.

For experiment [1], the system named is DU-145. Nature of the experiment: Induction of DNA damage in human DU145 cells after 24 hrs using propidium iodide stain by electrophoresis based fluorescence microscopic method. The format is functional, cell-based. In a few lines:
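DU-145 cells seeded in 60 mm dishes, treated at 10 μM for 24 h alongside an untreated control. Slides were washed three times in 0.4 M Tris-HCl pH 7.5, electrophoresed 20 min at 40 V in 0.5% TBE pH 8, PI-stained 30 min, and imaged at 20x.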

The subject of another experiment is HT-29. Put plainly: Cytotoxicity against human HT-29 cells after 48 hrs by MTT assay. The settings on record: HT-29, 48 h. The format is functional, cell-based. The essentials:
(§1)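 MTT assay. Cells seeded at 1×10^4 per well in DMEM or MEM with 10% FBS and grown 24 h at 37 °C under CO2. Compounds added for 48 h, then MTT (5 mg/mL stock) for 4 h. Formazan dissolved in DMSO and read at 570 nm. IC50 is the average of three independent experiments.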
Background: Tetrazolium dyes change colour on reduction, which living cells bring about.

A further experiment deals with HeLa. Nature of the experiment: Cytotoxicity against human HeLa cells after 48 hrs by MTT assay. The format is functional, cell-based. In a few lines: as §1
In a further experiment the test system is A549. Nature of the experiment: Cytotoxicity against human A549 cells after 48 hrs by MTT assay. The format is functional, cell-based. The conditions noted are these: A549, 48 h. In a few lines:
as §1

A further experiment relates to MDA-MB-231. Put plainly: Cytotoxicity against human MDA-MB-231 cells after 48 hrs by MTT assay. In kind it is functional, cell-based. The conditions noted are these: MDA-MB-231, 48 h. The essentials: as §1
For experiment [2], the species on record is Homo sapiens. Put plainly: Poisoning activity at topoisomerase-2 (unknown origin) assessed as reduction in ATP-dependent decatenation of kinetoplast DNA by measuring linear DNA formation at 10 uM after 30 mins by ethidium bromide staining based UV trans-illumination assay. In a few lines: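 Topo II (5 units, set to decatenate about 100% of kDNA) with 200–300 ng kDNA in 20 μl containing 120 mM KCl, 50 mM Tris-HCl pH 8, 10 mM MgCl2, 0.5 mM DTT, 0.5 mM ATP and BSA. Incubated 30 min at 37 °C, then stopped with SDS plus proteinase K for 10 min at 37 °C. Products run on 1% agarose at 100 V for about 40 min, EtBr-stained and viewed under UV. Etoposide 10 μM served as positive control.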

In experiment [3] the test system is Calf thymus DNA. Nature of the experiment: Binding affinity to calf thymus DNA assessed as hyperchromic effect […] by UV-Visible spectroscopic method. The format is nucleic-acid assay. The conditions noted are these: Bos taurus. In a few lines: (§2)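 UV-visible absorption titration at 25 °C in […] cuvettes. Compound held at 25.0 μM (1 ml, 1 cm path), titrated with 5 μl additions of 25.0 μM CT-DNA in 100 mM Tris-HCl pH 7.0 until absorbance saturated. Spectra recorded 200–400 nm, using freshly prepared stocks.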

For experiment [4], the system named is DU-145. Nature of the experiment: Cytotoxicity against human DU145 cells after 48 hrs by MTT assay. In kind it is functional, cell-based. The conditions noted are these: DU-145, 48 h. The essentials:
as §1

Experiment [5] has as its system DU-145. Put plainly: Induction of DNA damage in human DU145 cells at 10 uM after 24 hrs using propidium iodide stain by electrophoresis based fluorescence microscopic method. In kind it is functional, cell-based. The essentials:
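DU-145 cells treated at 10 μM for 24 h; about 25,000 cells embedded in agarose on slides. Electrophoresis 20 min at 40 V in 0.5% TBE pH 8. Propidium iodide stain 30 min; fluorescence imaging at 20x.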

For experiment [6], the species on record is Homo sapiens. Put plainly: Inhibition of topoisomerase-2 (unknown origin) assessed as reduction in ATP-dependent decatenation of kinetoplast DNA at 10 uM after 30 mins by ethidium bromide staining based UV trans-illumination assay. In a few lines:
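kDNA decatenation, 20 μl reactions: 120 mM KCl, 50 mM Tris-HCl pH 8, 10 mM MgCl2, 0.5 mM DTT, 0.5 mM ATP, BSA, 200–300 ng kDNA, topo II 5 units. Incubated 37 °C for 30 min, stopped with SDS/proteinase K for 10 min at 37 °C. Products run on 1% agarose at 100 V and visualized by ethidium bromide under UV.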

The subject of experiment [7] is DU-145. Put plainly: Cell cycle arrest in human DU145 cells assessed as accumulation at G2/Mphase at 1 uM after 48 hrs by propidium iodide staining based flow cytometry (reference value: 21.71%). The format is functional. A general note: In flow cytometry, cells or beads pass a laser one at a time.
For experiment [8], the system named is DU-145. Put plainly: Cell cycle arrest in human DU145 cells assessed as accumulation at G0/G1 phase at 1 uM after 48 hrs by propidium iodide staining based flow cytometry (reference value: 51.28%). The format is functional.
Experiment [9] relates to Calf thymus DNA. Nature of the experiment: Binding affinity to calf thymus DNA by UV-Visible spectroscopic method. The format is nucleic-acid assay. The conditions noted are these: Bos taurus. In a few lines:
as §2

The test system of experiment [10] is Calf thymus DNA. Put plainly: Binding affinity to calf thymus DNA assessed as hypochromic effect at 10 uM by fluorescence spectroscopic method. In kind it is nucleic-acid assay. The conditions noted are these: Bos taurus. In a few lines:
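Fluorescence titration at 25 °C in an acid-washed 1 cm quartz cuvette. Compound held constant at 10 μM and titrated with CT-DNA in equal steps (multiples of 0.5 μM), with a spectrum after each addition. Excitation 230 nm, emission recorded up to 600 nm.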

The test system of experiment [11] is DU-145. Nature of the experiment: Cell cycle arrest in human DU145 cells assessed as accumulation at sub-G1 phase at 1 uM after 48 hrs by propidium iodide staining based flow cytometry (reference value: 1.49%). In kind it is functional.
For the next experiment, the system named is HEK293. Nature of the experiment: Cytotoxicity against HEK293 cells after 48 hrs by MTT assay. In kind it is cell-based. The conditions noted are these: Homo sapiens, HEK293, 48 h. In a few lines: as §1
Experiment [12] deals with Calf thymus DNA. Put plainly: Binding affinity to calf thymus DNA assessed as hypochromicity of positive CD band at 10 to 20 uM by CD spectroscopic method relative to control. The format is nucleic-acid assay. The settings on record: Bos taurus. The essentials: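 CD spectra of 10 μM CT-DNA in 100 mM Tris-HCl pH 7.0, alone and with 10.0 or 20 μM compound (1:1 and 1:2 DNA:complex). Recorded 200–350 nm in a 1 mm path cuvette and averaged over 3 scans.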

In experiment [13] the test system is DU-145. Nature of the experiment: Cell cycle arrest in human DU145 cells assessed as accumulation at S-phase at 1 uM after 48 hrs by propidium iodide staining based flow cytometry (reference value: 24.99%). In kind it is functional.

As for `COc1cc([C@@H]2c3cc4c(cc3[C@@H](O[C@@H]3O[C@@H]5CO[C@@H](C)O[C@H]5[C@H](O)[C@H]3O)[C@H]3COC(=O)[C@H]23)OCO4)cc(OC)c1O` [ETOPOSIDE], the outcome with DU-145 [1] and in the experiment listed under Homo sapiens [2] was Active. For the same compound, the IC50 in the experiment with HT-29 was 1640 nM; in the experiment with HeLa, 1930 nM; in the experiment with A549 it was 2270 nM; in the experiment on MDA-MB-231, 1910 nM.
As to `COc1ccc(OC)c(-c2nc(C(=O)N[C@@H]3c4cc5c(cc4[C@@H](c4cc(OC)c(OC)c(OC)c4)[C@H]4C(=O)OC[C@@H]43)OCO5)cc3c2[nH]c2ccccc23)c1`, the outcome in the experiment with Calf thymus DNA [3], in the experiment on DU-145 [5], in the experiment on Calf thymus DNA [10] and with Calf thymus DNA [12] was Active. Moreover, the IC50 was 1070 nM with DU-145 [4]; 2680 nM with HT-29; 2920 nM with HeLa; 103000 nM with HEK293; 1870 nM in the experiment with A549; 2640 nM in the experiment with MDA-MB-231. In addition, in the experiment listed under Homo sapiens [6], the inhibition result was “Active”. Besides, the Activity stood at 29.16% in the experiment with DU-145 [7], 18.69% in the experiment with DU-145 [8], 10.79% with DU-145 [11] and 41.44% in the experiment on DU-145 [13]. The Kb in the experiment with Calf thymus DNA [9] came to 1 ×10⁴ /M.
